Active and inactive are the calls of the source. The calls are words filed in the database; no cut-off is given here.
Legend:
Histamine H3 receptor = Histamine H3 receptor (Homo sapiens, UniProt Q9Y5N1); experiment: Displacement of [3]-RAMH from recombinant human histamine H3 receptor expressed in CHO-K1 cell membranes after 60 mins by scintillation counting
[1] = AUC (0 to 24 hrs) in Wistar rat at 3 mg/kg, po by LC-MS/MS analysis; type: ADME, organism-based; set-up: dose 3 mg/kg, time < 24 hr, route oral; details: in vivo
Summary of the method: (§1)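 Fasted male Wistar rats; compound in water for injection, given i.v. (2 mL/kg) or p.o. (10 mL/kg). Plasma exposure measured as AUC0-24hr.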

[2] = Dissociation constant, pKa2 of the compound by potentiometric titration assay; type: physicochemical
[3] = Dissociation constant, pKa1 of the compound by potentiometric titration assay; type: physicochemical
[4] = Lipophilicity, log D of the compound at pH 7.4; type: physicochemical; details: buffer
[5] = Tmax in Wistar rat at 3 mg/kg, po or 1 mg/kg, iv by LC-MS/MS analysis; type: ADME, organism-based; details: in vivo
Summary of the method: (§2)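 Fasted male Wistar rats were dosed orally and intravenously, with water for injection as the vehicle for both routes, at dosing volumes of 10 mL/kg p.o. and 2 mL/kg i.v.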

[6] = Partition coefficient, log P of the compound; type: physicochemical; details: octanol/water
[7] = Oral bioavailability in Wistar rat at 3 mg/kg by LC-MS/MS analysis; type: ADME, organism-based; details: in vivo; summary of the method: as §2
[8] = Volume of distribution at steady state in Wistar rat at 3 mg/kg, po or 1 mg/kg, iv by LC-MS/MS analysis; type: ADME, organism-based; details: in vivo; for Vd: Wistar, read-out: Vdss; summary of the method: as §2
[9] = AUC (0 to 24 hrs) in Wistar rat at 1 mg/kg, iv by LC-MS/MS analysis; type: ADME, organism-based; set-up: time < 24 hr, dose 1 mg/kg, route intravenous; details: in vivo; for AUC(0-t) at 24 h: Wistar; for AUC: 24 h; summary of the method: as §1
[10] = Clearance in Wistar rat at 1 mg/kg, iv by LC-MS/MS analysis; type: ADME, organism-based; details: in vivo
Summary of the method: (§3)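 Fasted male Wistar rats dosed i.v. in water for injection at 2 mL/kg. Clearance and half-life derived from the i.v. plasma profile.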

[11] = Ratio of drug uptake in Wistar rat brain to plasma at 3 mg/kg, po by LC-MS/MS analysis; type: ADME, organism-based; details: brain and plasma, read-out: BPR
Summary of the method: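 Fasted male Wistar rats were dosed orally with water for injection as the vehicle. Total brain and plasma concentrations were measured at 1 h after dosing and expressed as a ratio.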

CHO-K1 [12] = experiment: Cytotoxicity in CHOK1 cells up to 300 uM incubated for 24 hrs by MTT assay; type: cell-based, Cricetulus griseus; details: chinese hamster, cho-k1, 24 h
CHO-K1 [13] = experiment: Induction of phospholipidosis in CHOK1 cells up to 300 uM incubated for 24 hrs by fluorescent-labeled phospholipid probe NBD-PE based fluorescence assay; type: cell-based, Cricetulus griseus; details: chinese hamster, cho-k1, 24 h
[14] = Half life in Wistar rat at 1 mg/kg, iv by LC-MS/MS analysis; type: ADME, organism-based; details: in vivo; summary of the method: as §3
Rattus norvegicus = experiment: In vivo inverse agonist activity at histamine 3 receptor in rat assessed as inhibition of RAMH-induced dipsogenia at 1 to 10 mg/kg, po measured after 3 days; type: functional, organism-based
Summary of the method: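 Rats were dosed orally with 1, 3 or 10 mg/kg, then given (R)-α-methylhistamine 2.5 mg/kg s.c. Water intake (mL) was measured and reported as mean ± SEM.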

Histamine H3 receptor, sequence (Q9Y5N1 whole entry): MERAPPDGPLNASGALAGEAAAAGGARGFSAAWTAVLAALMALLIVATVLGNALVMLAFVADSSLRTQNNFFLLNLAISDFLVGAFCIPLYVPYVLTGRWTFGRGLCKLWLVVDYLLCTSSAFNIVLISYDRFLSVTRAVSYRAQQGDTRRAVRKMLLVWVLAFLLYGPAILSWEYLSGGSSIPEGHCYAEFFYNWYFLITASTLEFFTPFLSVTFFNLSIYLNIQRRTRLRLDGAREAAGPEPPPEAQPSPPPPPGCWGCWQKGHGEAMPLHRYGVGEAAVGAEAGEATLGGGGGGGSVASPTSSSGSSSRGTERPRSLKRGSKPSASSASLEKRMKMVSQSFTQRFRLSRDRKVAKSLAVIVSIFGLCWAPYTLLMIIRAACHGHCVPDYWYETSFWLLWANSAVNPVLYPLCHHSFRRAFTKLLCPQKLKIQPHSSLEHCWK

## O=C(CN1CCOCC1)Nc1cccc(OC2CCN(C3CCC3)CC2)c1
Histamine H3 receptor
  Ki: 212 nM

## O=C(CN1CCOCC1)Nc1ccc(OC2CCNCC2)cc1
Histamine H3 receptor
  Ki: > 10000 nM

## O=C(CN1CCOCC1)Nc1ccc(N2CCN(C3CCC3)CC2)cc1
Histamine H3 receptor
  Ki: 532 nM

## Cl.Cl.O=C(CN1CCCC1)Nc1ccc(OC2CCN(C3CCC3)CC2)cc1
[1]
  AUC(0-t) at 24 h: 556 ng·h/mL
[2]
  pKa: 7.4
[3]
  pKa: 9.1
[4]
  logD: 1.2
[5]
  Tmax: 3.33 h
Histamine H3 receptor
  Ki: 1.1 nM
[6]
  logP: 3.2
[7]
  bioavailability: 17%
[8]
  Vd: 34.8 L/kg
[9]
  AUC(0-t) at 24 h: 757 ng·h/mL
[10]
  clearance: 13.6 mL/min/kg

## COc1cc(OC2CCN(C3CCC3)CC2)ccc1NC(=O)CN1CCOCC1
Histamine H3 receptor
  Ki: 90.8 nM

## O=C(CN1CCC(F)(F)CC1)Nc1ccc(OC2CCN(C3CCC3)CC2)cc1
Histamine H3 receptor
  Ki: 23.6 nM

## O=C(CN1CCOCC1)Nc1ccc(OC2CCN(C3CCCC3)CC2)cc1
Histamine H3 receptor
  Ki: 29.9 nM

## O=C(CN1CCCCC1)Nc1ccc(OC2CCN(C3CCC3)CC2)cc1C(F)(F)F
Histamine H3 receptor
  Ki: 14.8 nM

## C[C@@H]1CCCN1CCc1ccc(NC(=O)CN2CCOCC2)cc1
Histamine H3 receptor
  Ki: 108 nM

## CC(C)N1CCC(Oc2ccc(C(=O)NCCN3CCCCC3)cc2)CC1
Histamine H3 receptor
  Ki: 9.5 nM

## O=C(CN1CCOCC1)Nc1ccc(OC2CCN(C3CCC3)CC2)cc1F
Histamine H3 receptor
  Ki: 14.9 nM

## CC(C)N1CCC(Oc2ccc(NC(=O)CN3CCOCC3)cc2)CC1.Cl.Cl
[11]
  Kp: 0.33
[1]
  AUC(0-t) at 24 h: 850 ng·h/mL
CHO-K1 [12]
  Activity: Non-Toxic
[2]
  pKa: 5
[3]
  pKa: 8.9
[4]
  logD: 0.5
[5]
  Tmax: 0.42 h
CHO-K1 [13]
  Activity: Non-Toxic
[6]
  logP: 1.8
[7]
  bioavailability: 85%
[8]
  Vd: 6 L/kg
[9]
  AUC(0-t) at 24 h: 340 ng·h/mL
[10]
  clearance: 48 mL/min/kg

## O=C(NCCN1CCCCC1)c1ccc(OC2CCN(C3CCC3)CC2)cc1
Histamine H3 receptor
  Ki: 3.2 nM

## O=C(CN1CCS(=O)(=O)CC1)Nc1ccc(OC2CCN(C3CCC3)CC2)cc1
Histamine H3 receptor
  Ki: 9.17 nM

## Cc1cc(OC2CCN(C3CCC3)CC2)ccc1NC(=O)CN1CCCCC1
Histamine H3 receptor
  Ki: 3.3 nM

## O=C(CN1CCC(O)CC1)Nc1ccc(OC2CCN(C3CCC3)CC2)cc1
Histamine H3 receptor
  Ki: 6.4 nM

## C[C@@H]1CCCN1CC(=O)Nc1ccc(OC2CCN(C3CCC3)CC2)cc1
Histamine H3 receptor
  Ki: 2.6 nM

## O=C(CN1CCOCC1)Nc1ccc(CN2CCCC2)cc1
Histamine H3 receptor
  Ki: 114 nM

## O=C(CN1CCOC(CO)C1)Nc1ccc(OC2CCN(C3CCC3)CC2)cc1 (stereo not given)
Histamine H3 receptor
  Ki: 4.05 nM

## O=C(NCCN1CCOCC1)c1ccc(OC2CCN(C3CCC3)CC2)cc1
[11]
  Kp: 0.07
[1]
  AUC(0-t) at 24 h: 347 ng·h/mL
[14]
  half-life: 829 min
[5]
  Tmax: 1.33 h
Histamine H3 receptor
  Ki: 2.8 nM
[7]
  bioavailability: 46%
[8]
  Vd: 45 L/kg
[9]
  AUC(0-t) at 24 h: 255 ng·h/mL
[10]
  clearance: 51 mL/min/kg

## C[C@@H]1CCCN1CC(=O)Nc1ccc(N2CCOCC2)cc1
Histamine H3 receptor
  Ki: 1460 nM

## O=C(CN1CCCC1)Nc1ccc(OC2CCN(C3CCC3)CC2)cc1C(F)(F)F
Histamine H3 receptor
  Ki: 26.9 nM

## O=C(CN1CCCC1)Nc1ccc(OC2CCN(C3CCCC3)CC2)cc1
Histamine H3 receptor
  Ki: 3.8 nM

## O=C(Cc1ccncc1)Nc1ccc(OC2CCN(C3CCC3)CC2)cc1.O=C(O)C(O)C(O)C(=O)O
[11]
  Kp: 0.16
[1]
  AUC(0-t) at 24 h: 545 ng·h/mL
[14]
  half-life: 67.2 min
[5]
  Tmax: 0.25 h
Histamine H3 receptor
  Ki: 9.51 nM
[7]
  bioavailability: 125%
[8]
  Vd: 7 L/kg
[9]
  AUC(0-t) at 24 h: 145 ng·h/mL
[10]
  clearance: 113 mL/min/kg

## O=C1c2ccc(OC3CCN(C4CCC4)CC3)cc2CCN1C1CCN(C2CCC2)CC1
[11]
  Kp: 0.41
[1]
  AUC(0-t) at 24 h: 1430 ng·h/mL
[5]
  Tmax: 6 h
[8]
  Vdss: 13 L/kg
[9]
  AUC(0-t) at 24 h: 1740 ng·h/mL

## Cc1cc(OC2CCN(C3CCC3)CC2)ccc1NC(=O)CN1CCC[C@H]1C
Histamine H3 receptor
  Ki: 2.4 nM

## C[C@@H]1CCCN1Cc1ccc(NC(=O)CN2CCOCC2)cc1
Histamine H3 receptor
  Ki: 3570 nM

## CCN(C(=O)CN1CCOCC1)c1ccc(OC2CCN(C3CCC3)CC2)cc1
Histamine H3 receptor
  Ki: 10.8 nM

## CC(=O)N1CCN(CC(=O)Nc2ccc(OC3CCN(C4CCC4)CC3)cc2)CC1
Histamine H3 receptor
  Ki: 5.39 nM

## CC(C)N1CCC(Oc2ccc(NC(=O)CN3CCCCC3)cc2)CC1
[2]
  pKa: 7.2
[3]
  pKa: 9.4
[4]
  logD: 1.6
Histamine H3 receptor
  Ki: 3.8 nM
[6]
  logP: 3.4

## Cc1cc(OC2CCN(C3CCC3)CC2)ccc1NC(=O)CN1CCOCC1
Histamine H3 receptor
  Ki: 22.1 nM

## O=C(CN1CCOCC1)Nc1ccc(OC2CCN(C3CCC3)CC2)c(F)c1
Histamine H3 receptor
  Ki: 62 nM

## CN(C)CC(=O)Nc1ccc(OC2CCN(C3CCC3)CC2)cc1
Histamine H3 receptor
  Ki: 6 nM

## Clc1ccc(CCCOCCCN2CCCCC2)cc1
Rattus norvegicus
  inhibition: Active

## C[C@@H]1CCCN1CC(=O)Nc1ccc(CN2CCOCC2)cc1
Histamine H3 receptor
  Ki: 915 nM

## CC(C)N1CCC(Oc2ccc(C(=O)NCCN3CCCC3)cc2)CC1
Histamine H3 receptor
  Ki: 10.4 nM

## CCOC(=O)N1CCN(CC(=O)Nc2ccc(OC3CCN(C4CCC4)CC3)cc2)CC1
Histamine H3 receptor
  Ki: 1.07 nM

## O=C(NCCN1CCCC1)c1ccc(OC2CCN(C3CCCC3)CC2)cc1
[1]
  AUC(0-t) at 24 h: 205 ng·h/mL
[5]
  Tmax: 3.33 h
Histamine H3 receptor
  Ki: 2.4 nM
[7]
  bioavailability: 48%
[8]
  Vd: 135 L/kg
[9]
  AUC(0-t) at 24 h: 174 ng·h/mL
[10]
  clearance: 156 mL/min/kg

## O=C(CN1CCOCC1)Nc1ccccc1OC1CCN(C2CCC2)CC1
Histamine H3 receptor
  Ki: > 10000 nM

## CN(C(=O)CN1CCOCC1)c1ccc(OC2CCN(C3CCC3)CC2)cc1
Histamine H3 receptor
  Ki: 4.89 nM

## O=C(CN1CCCCC1)Nc1ccc(OC2CCN(C3CCCC3)CC2)cc1
Histamine H3 receptor
  Ki: 4.1 nM

## Cl.Cl.O=C(CN1CCCC1CO)Nc1ccc(OC2CCN(C3CCC3)CC2)cc1 (stereo not given)
[1]
  AUC(0-t) at 24 h: 63 ng·h/mL
[14]
  half-life: 113 min
[2]
  pKa: 6.4
[3]
  pKa: 8.9
[4]
  logD: 0.6
[5]
  Tmax: 0.58 h
Histamine H3 receptor
  Ki: 1.2 nM
[6]
  logP: 2.1
[7]
  bioavailability: 10%
[8]
  Vd: 9 L/kg
[9]
  AUC(0-t) at 24 h: 212 ng·h/mL
[10]
  clearance: 67 mL/min/kg

## Cl.Cl.O=C(CN1CCCCC1)Nc1ccc(OC2CCN(C3CCC3)CC2)cc1
[11]
  Kp: 36.6
[1]
  AUC(0-t) at 24 h: 1390 ng·h/mL
[2]
  pKa: 7.5
[3]
  pKa: 9.2
[4]
  logD: 1.3
[5]
  Tmax: 3.33 h
Histamine H3 receptor
  Ki: 4.8 nM
[6]
  logP: 3.7
[7]
  bioavailability: 37%
[8]
  Vd: 20 L/kg
[9]
  AUC: 1855 ng·h/mL

## CCN(CC)CC(=O)Nc1ccc(OC2CCN(C3CCC3)CC2)cc1
Histamine H3 receptor
  Ki: 11.7 nM

## Cc1cc(OC2CCN(C3CCC3)CC2)ccc1NC(=O)CN1CCCC1.Cl.Cl
[11]
  Kp: 1.2
[1]
  AUC(0-t) at 24 h: 1350 ng·h/mL
[5]
  Tmax: 2.17 h
Histamine H3 receptor
  Ki: 1.9 nM
[7]
  bioavailability: 20%
[8]
  Vd: 27 L/kg
[9]
  AUC: 3345 ng·h/mL

## O=C(CN1CCCCCC1)Nc1ccc(OC2CCN(C3CCC3)CC2)cc1
[2]
  pKa: 7.6
[3]
  pKa: 9.2
[4]
  logD: 1.7
Histamine H3 receptor
  Ki: 2.6 nM
[6]
  logP: 4.3

## O=C(CN1CCOCC1)Nc1ccc(OC2CCN(C3CCC3)CC2)cc1C(F)(F)F
Histamine H3 receptor
  Ki: 75.8 nM

## CC(C)N1CCCN(CC(=O)Nc2ccc(OC3CCN(C4CCC4)CC3)cc2)CC1
Histamine H3 receptor
  Ki: 0.96 nM

## O=C(NCCN1CCCC1)c1ccc(OC2CCN(C3CCC3)CC2)cc1
Histamine H3 receptor
  Ki: 2.9 nM

## O=C(CN1CCCN(C2CCC2)CC1)Nc1ccc(OC2CCN(C3CCC3)CC2)cc1
Histamine H3 receptor
  Ki: 1.61 nM

## O=C(Cc1cccnc1)Nc1ccc(OC2CCN(C3CCC3)CC2)cc1
Histamine H3 receptor
  Ki: 15.8 nM

## O=C(CN1CCC(F)CC1)Nc1ccc(OC2CCN(C3CCC3)CC2)cc1
Histamine H3 receptor
  Ki: 11 nM
